Measured values as given in ChEMBL document CHEMBL2021883, “Amino acid, dipeptide and pseudodipeptide conjugates of ring-substituted 8-aminoquinolines: synthesis and evaluation of anti-infective, β-haematin inhibition and cytotoxic activities” (Eur J Med Chem, 2012).
≈ marks a conversion by molar mass, not a printed value. Calls of active or inactive are those of the source. Unless noted, the calls are words filed in the database; no cut-off is given here.

What was measured:
Plasmodium falciparum [1] = assay: Antimalarial activity against chloroquine-sensitive Plasmodium falciparum D6 assessed as plasmodial LDH activity; format: functional, organism-based; settings: Plasmodium falciparum, D6; read-out: IC50
Plasmodium falciparum [2] = assay: Antimalarial activity against chloroquine-resistant Plasmodium falciparum W2 assessed as plasmodial LDH activity; format: functional, organism-based; settings: Plasmodium falciparum, W2; read-out: IC50
Vero = assay: Cytotoxicity against african green monkey Vero cells upto 23.8 […] by neutral dye assay; format: cell-based, Chlorocebus sabaeus
Method in brief: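 Vero monkey kidney cells were exposed to compound up to a highest concentration of 23.8, with viability read by neutral red uptake.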

[3] = Inhibition of beta-hematin formation; format: functional
Leishmania donovani = assay: Antileishmanial activity against Leishmania donovani promastigote by Alamar Blue assay; format: functional, organism-based
[4] = Selectivity index, ratio of IC50 for african green monkey Vero cells to IC50 for chloroquine-sensitive Plasmodium falciparum D6; format: toxicity, cell-based; settings: Vero cells versus Plasmodium falciparum D6, read-out: Ratio IC50
[5] = Selectivity index, ratio of IC50 for african green monkey Vero cells to IC50 for chloroquine-resistant Plasmodium falciparum W2; format: toxicity, cell-based; settings: Vero cells versus Plasmodium falciparum W2, read-out: Ratio IC50
Staphylococcus aureus [6] = assay: Antimicrobial activity against Staphylococcus aureus ATCC 29213 by CLSI method; format: functional, organism-based
Staphylococcus aureus [7] = assay: Antimicrobial activity against methicillin-resistant Staphylococcus aureus ATCC 43300 by CLSI method; format: functional, organism-based
[8] = tested on: Mycobacterium intracellulare; assay: Antimicrobial activity against Mycobacterium intracellulare ATCC 23068 by Franzblau method; format: functional, organism-based
Escherichia coli [9] = assay: Antimicrobial activity against Escherichia coli ATCC 35218 by CLSI method; format: functional, organism-based
Pseudomonas aeruginosa = assay: Antimicrobial activity against Pseudomonas aeruginosa ATCC 27853 by CLSI method; format: functional, organism-based
Method in brief: (§1)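 Antibacterial testing used CLSI/NCCLS broth dilution for aerobically growing bacteria, with 20 as the highest test concentration.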

Aspergillus fumigatus = assay: Antifungal activity against Aspergillus fumigatus; format: functional, organism-based
Method in brief: (§2)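 Yeasts and A. fumigatus were tested by broth microdilution following the NCCLS antifungal standards. The highest test concentration was 20.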

Cryptococcus neoformans = assay: Antifungal activity against Cryptococcus neoformans; format: functional, organism-based; method in brief: as §2
Candida albicans [10] = assay: Antifungal activity against Candida albicans at 20 ug/ml; format: functional, organism-based
Method in brief: (§3)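 Broth dilution antifungal testing followed the NCCLS reference method for yeasts, with 20 as the highest test concentration. MIC was the lowest concentration with no detectable growth. MFC was the lowest concentration killing the organism.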

Candida albicans [11] = assay: Fungicidal activity against Candida albicans at 20 ug/ml; format: functional, organism-based; method in brief: as §3
Plasmodium berghei = assay: Antimalarial activity against Plasmodium berghei blood-schizont in mouse malaria model assessed as elimination of parasitemia at 100 mg/kg, po for 4 days for 4 days measured after 7 days; format: functional, organism-based; set-up: dose 100 mg/kg
Method in brief: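 P. berghei-infected mice, 6 per group, received compound orally once daily for 4 days at 10, 25, 50 or 100 mg/kg/day. "Active" meant all treated animals were parasitaemia-negative up to D+7. "Curative" meant complete parasite elimination with survival to D+60. Outcomes were recorded as cured/total.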

Candida albicans [12] = assay: Antifungal activity against Candida albicans; format: functional, organism-based; method in brief: as §2
[13] = tested on: Mycobacterium intracellulare; assay: Antimicrobial activity against Mycobacterium intracellulare ATCC 23068 at 20 ug/ml by Franzblau method; format: functional, organism-based
[14] = tested on: Mycobacterium intracellulare; assay: Bactericidal activity against Mycobacterium intracellulare ATCC 23068 at 20 ug/ml by Franzblau method; format: functional, organism-based
Escherichia coli [15] = assay: Antimicrobial activity against Escherichia coli ATCC 35218 at 20 ug/ml by CLSI method; format: functional, organism-based; method in brief: as §1
Escherichia coli [16] = assay: Bactericidal activity against Escherichia coli ATCC 35218 at 20 ug/ml by CLSI method; format: functional, organism-based; method in brief: as §1
Nakaseomyces glabratus = assay: Antifungal activity against Candida glabrata; format: functional, organism-based; method in brief: as §2
[17] = Leishmania donovani, read-out: IC50

| SMILES | IC50 (Plasmodium falciparum [1]) [µg/mL] | IC50 (Plasmodium falciparum [2]) [µg/mL] | IC50 (Vero) | IC50 [3] [µM] | IC90 (Leishmania donovani; Leishmania donovani) [µg/mL] | IC50 (Leishmania donovani; [17]) [µg/mL] | selectivity ratio [4] | selectivity ratio [5] | Activity (Staphylococcus aureus [6]) | Activity (Staphylococcus aureus [7]) | Activity [8] | Activity (Escherichia coli [9]) | Activity (Pseudomonas aeruginosa) | IC50 (Leishmania donovani) | IC90 (Leishmania donovani) | Activity (Aspergillus fumigatus) | IC50 (Cryptococcus neoformans) [µg/mL] | MFC (Cryptococcus neoformans) [µg/mL] | MIC (Cryptococcus neoformans) [µg/mL] | Activity (Candida albicans [11]) | also measured |
| --- | --- | --- | --- | --- | --- | --- | --- | --- | --- | --- | --- | --- | --- | --- | --- | --- | --- | --- | --- | --- | --- |
| COc1cc(NC(C)CCCNC(=O)C[C@@H](NC(=O)[C@H](N)CCCNC(=N)N)C(=O)O)c2ncccc2c1 (some centres undefined) | 3.2 (≈ 6.03 µM) | 4.2 (≈ 7.92 µM) | Non-toxic | 210 | 33 (≈ 62.2 µM) | 20.1 (≈ 37.9 µM) | > 7.4 | > 5.6 | inactive | inactive | inactive | inactive | inactive | – | – | – | – | – | – | – | – |
| COc1cc(NC(C)CCCNC(=O)C[C@@H](NC(=O)[C@H](N)CCCCN)C(=O)O)c2ncccc2c1 (some centres undefined) | 2.4 (≈ 4.78 µM) | 3.2 (≈ 6.37 µM) | Non-toxic | 160 | – | – | > 9.9 | > 7.4 | inactive | inactive | inactive | inactive | inactive | Not Active | inactive | inactive | 4.5 (≈ 8.95 µM) | 10 (≈ 19.9 µM) | 10 (≈ 19.9 µM) | inactive | Activity (Candida albicans [10]): inactive |
| COc1cc(NC(C)CCCNC(=O)CC[C@H](NC(=O)[C@@H](N)CCCNC(=N)N)C(=O)O)c2ncccc2c1 (some centres undefined) | 1.8 (≈ 3.3 µM) | 1.8 (≈ 3.3 µM) | Non-toxic | – | – | – | > 13.2 | > 13.2 | inactive | inactive | inactive | inactive | inactive | Not Active | inactive | – | – | – | – | – | – |
| COc1cc(NC(C)CCCNC(=O)C[C@@H](NC(=O)[C@H](N)CCCNC(=N)N)C(=O)O)c2nc(C(C)(C)C)ccc2c1 (some centres undefined) | 1.8 (≈ 3.07 µM) | 2.6 (≈ 4.43 µM) | Non-toxic | 127 | – | – | > 13.2 | > 9.1 | inactive | inactive | inactive | inactive | inactive | Not Active | inactive | – | – | – | – | – | Activity (Plasmodium berghei): Active |
| COc1cc(NC(C)CCCNC(=O)[C@H](CCCNC(=N)N)NC(=O)[C@@H](N)CCCNC(=N)N)c2nc(C(C)(C)C)ccc2c1 (some centres undefined) | 0.97 (≈ 1.54 µM) | 0.82 (≈ 1.31 µM) | Non-toxic | 53 | 31 (≈ 49.4 µM) | 9 (≈ 14.3 µM) | > 24.5 | > 29 | – | – | inactive | inactive | inactive | – | – | inactive | 2.5 (≈ 3.98 µM) | 5 (≈ 7.96 µM) | 5 (≈ 7.96 µM) | inactive | Activity (Plasmodium berghei): Active; IC50 (Staphylococcus aureus [7]): 7 µg/mL (≈ 11.1 µM); MBC (Staphylococcus aureus [7]): 20 µg/mL (≈ 31.9 µM); MIC (Staphylococcus aureus [7]): 10 µg/mL (≈ 15.9 µM); IC50 (Candida albicans [12]): 15 µg/mL (≈ 23.9 µM); MIC (Candida albicans [12]): 20 µg/mL (≈ 31.9 µM); Activity [13]: inactive; Activity [14]: inactive; Activity (Escherichia coli [15]): inactive; Activity (Escherichia coli [16]): inactive |
| C[C@@H]1[C@H](O)[C@@H](C)/C=C/C=C/C=C/C=C/C=C/C=C/C=C/[C@H](O[C@@H]2O[C@H](C)[C@@H](O)[C@H](N)[C@@H]2O)C[C@@H]2O[C@](O)(C[C@@H](O)C[C@@H](O)[C@H](O)CC[C@@H](O)C[C@@H](O)CC(=O)O[C@H]1C)C[C@H](O)[C@H]2C(=O)O [AMPHOTERICIN B] | – | – | – | – | 0.35 (≈ 0.379 µM) | – | – | – | – | – | – | – | – | – | – | – | – | 1.5 (≈ 1.62 µM) | – | – | MFC (Nakaseomyces glabratus): 0.625 µg/mL (≈ 0.676 µM); MIC (Nakaseomyces glabratus): 0.31 µg/mL (≈ 0.335 µM); MIC (Candida albicans [12]): 0.63 µg/mL (≈ 0.682 µM) |
